Measurements reported in ChEMBL document CHEMBL1128718, “2-Substituted penems with amino acid-related side chains: synthesis and antibacterial activity of a new series of beta-lactam antibiotics” (1995).
In brackets after ≈: the same amount, converted by molar mass.

Key:
Type in all cases: functional
[1] = test system: Aeromonas; assay: In Vitro Anti Bacterial Activity (MIC90) against 90% of tested clinical Isolates of Aeromonas species(21)
How it was run: (§1)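 Over 500 clinical isolates tested in total; the line gives the isolate count. MIC90 for aerobes by dilution in Mueller Hinton 2 medium, inoculum 10⁴ cells/mL, incubated 24 h at 37 °C.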

[2] = test system: Acinetobacter calcoaceticus subsp. anitratus; assay: In Vitro Anti Bacterial Activity (MIC90) against 90% of tested clinical Isolates of Acinetobacter anitratus(20); how it was run: as §1
[3] = test system: Moraxella catarrhalis; assay: In Vitro Anti Bacterial Activity (MIC90) against 90% of tested clinical Isolates of Branhamella catarrhalis(27)
[4] = test system: Bacteroides fragilis; assay: In Vitro Anti Bacterial Activity (MIC90) against 90% of tested clinical Isolates of Bacteroides fragilis(15)
How it was run: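 Anaerobic clinical isolates. MIC90 by dilution in Wilkins-Chalgren agar, inoculum 10⁵ cells/mL, incubated 24–48 h at 37 °C.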

[5] = test system: Clostridium perfringens; assay: In Vitro Anti Bacterial Activity (MIC90) against 90% of tested clinical Isolates of Clostridium perfringens(27)
How it was run: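 MIC90 over clinical isolates of this anaerobic species, taken from the MIC distribution. Anaerobes were tested on Wilkins-Chalgren agar with an inoculum of 10⁵ cells/mL and incubated 24–48 h at 37 °C.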

[6] = test system: Citrobacter freundii; assay: In Vitro Anti Bacterial Activity (MIC90) against 90% of tested clinical Isolates of Citrobacter freundii(20); how it was run: as §1
[7] = test system: Enterococcus faecalis; assay: In Vitro Anti Bacterial Activity (MIC90) against 90% of tested clinical Isolates of Enterococcus faecalis(47); how it was run: as §1
[8] = test system: Enterococcus faecium; assay: In Vitro Anti Bacterial Activity (MIC90) against 90% of tested clinical Isolates of Enterococcus faecium(47); how it was run: as §1
[9] = test system: Escherichia coli; assay: In Vitro Anti Bacterial Activity (MIC90) against 90% of tested clinical Isolates of Escherichia coli; how it was run: as §1
[10] = test system: Klebsiella aerogenes; assay: In Vitro Anti Bacterial Activity (MIC90) against 90% of tested clinical Isolates of Enterobacter aerogenes(19); how it was run: as §1
[11] = test system: Escherichia coli; assay: In Vitro antibacterial activity against (Ec L) Escherichia coli […] strain
How it was run: (§2)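 Panel of standard ATCC strains plus modified strains: methicillin-resistant, hyperpermeable, β-lactamase-producing (TEM1, TEM2, SHV) and β-lactamase-lacking. MIC determined in Mueller Hinton 2 medium, inoculum 10⁴ cells/mL, incubated 24 h at 37 °C.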

[12] = test system: Escherichia coli; assay: In Vitro antibacterial activity against (Ec SHV) Escherichia coli […] strain; how it was run: as §2
[13] = test system: Escherichia coli; assay: In Vitro antibacterial activity against (Ec TEM1) Escherichia coli […] strain; how it was run: as §2
[14] = test system: Escherichia coli; assay: In Vitro antibacterial activity against (Ec TEM2) Escherichia coli […] strain; how it was run: as §2
[15] = test system: Haemophilus influenzae; assay: In Vitro Anti Bacterial Activity (MIC90) against 90% of tested clinical Isolates of Haemophilus Influenzae(21)
How it was run: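 Clinical isolates. MIC90 in Haemophilus Test Medium Base plus Haemophilus Test Medium Supplement, inoculum 10⁴ cells/mL, incubated 24–48 h at 37 °C.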

[16] = test system: Klebsiella pneumoniae; assay: In Vitro Anti Bacterial Activity (MIC90) against 90% of tested clinical Isolates of Klebsiella pneumoniae(20); how it was run: as §1
[17] = test system: Listeria monocytogenes; assay: In Vitro Anti Bacterial Activity (MIC90) against 90% of tested clinical Isolates of Listeria monocytogenes (20); how it was run: as §1
[18] = test system: Morganella morganii; assay: In Vitro Anti Bacterial Activity (MIC90) against 90% of tested clinical Isolates of Morganella morganii(10); how it was run: as §1
[19] = test system: Pseudomonas aeruginosa; assay: In Vitro antibacterial activity against (Pa G242) hyperpermeable Pseudomonas aeruginosa strain; how it was run: as §2
[20] = test system: Pseudomonas aeruginosa; assay: In Vitro antibacterial activity against (Pa) Pseudomonas aeruginosa ATCC 27853; how it was run: as §2
[21] = test system: Pseudomonas aeruginosa; assay: In Vitro antibacterial activity against (Pa) hyperpermeable Pseudomonas aeruginosa […] strain; how it was run: as §2
[22] = test system: Proteus vulgaris; assay: In Vitro Anti Bacterial Activity (MIC90) against 90% of tested clinical Isolates of Proteus vulgaris(10); how it was run: as §1
[23] = test system: Providencia stuartii; assay: In Vitro Anti Bacterial Activity (MIC90) against 90% of tested clinical Isolates of Providencia stuartii(10); how it was run: as §1
[24] = test system: Providencia rettgeri; assay: In Vitro Anti Bacterial Activity (MIC90) against 90% of tested clinical Isolates of Providencia rettgeri(10); how it was run: as §1
[25] = test system: Proteus mirabilis; assay: In Vitro Anti Bacterial Activity (MIC90) against 90% of tested clinical Isolates of Proteus mirabilis(16); how it was run: as §1
[26] = test system: Pseudomonas aeruginosa; assay: In Vitro Anti Bacterial Activity (MIC90) against 90% of tested clinical Isolates of Pseudomonas aeruginosa(11); how it was run: as §1
[27] = test system: Staphylococcus epidermidis; assay: In Vitro Anti Bacterial Activity (MIC90) against 90% of tested clinical Isolates of Staphylococcus epidermidis (13); how it was run: as §1
[28] = test system: Streptococcus agalactiae; assay: In Vitro Anti Bacterial Activity (MIC90) against 90% of tested clinical Isolates of Streptococcus agalactiaeB(21)
[29] = test system: Staphylococcus aureus; assay: In Vitro Anti Bacterial Activity (MIC90) against 90% of tested clinical Isolates of Staphylococcus aureus MS (6); how it was run: as §1
[30] = test system: Staphylococcus aureus; assay: In Vitro Anti Bacterial Activity (MIC90) against 90% of tested clinical Isolates of Staphylococcus aureus MV (20)
[31] = test system: Staphylococcus aureus; assay: In vitro antibacterial activity against Sa MR(I) heterogeneous methicillin resistant Staphylococcus aureus
How it was run: (§3)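 MIC was determined in Mueller Hinton 2 medium with an inoculum of 10⁴ cells/mL and incubation for 24 h at 37 °C. Strains: Sa(I) is S. aureus ATCC 29213; Sa MR(I) is a heterogeneous methicillin-resistant S. aureus; Sa MR(II) is a homogeneous methicillin-resistant S. aureus.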

[32] = test system: Staphylococcus aureus; assay: In vitro antibacterial activity against Sa MR(II) homogeneous methicillin resistant Staphylococcus aureus; how it was run: as §3
[33] = test system: Staphylococcus aureus; assay: In vitro antibacterial activity against Sa(I) Staphylococcus aureus ATCC 29213; how it was run: as §3
[34] = test system: Staphylococcus aureus; assay: In vitro antibacterial activity against Sa(II) Staphylococcus aureus ATCC 25923; how it was run: as §2
[35] = test system: Streptococcus pyogenes; assay: In Vitro Anti Bacterial Activity (MIC90) against 90% of tested clinical Isolates of Streptococcus pyogenes(31)
[36] = test system: Streptococcus pneumoniae; assay: In Vitro Anti Bacterial Activity (MIC90) against 90% of tested clinical Isolates of Streptococcus pneumoniae (23)
[37] = test system: Yersinia sp.; assay: In Vitro Anti Bacterial Activity (MIC90) against 90% of tested clinical Isolates of Yersinia species(20); conditions: Yersinia sp. (in: enterobacteria)
[38] = test system: Stenotrophomonas maltophilia; assay: In Vitro Anti Bacterial Activity (MIC90) against 90% of tested clinical Isolates of Xanthomonas maltophilia(9); how it was run: as §1
[39] = test system: Escherichia coli; assay: In Vitro antibacterial activity against (Ec DC2) hyperpermeable Escherichia coli strain; how it was run: as §2
[40] = test system: Enterococcus faecalis; assay: In Vitro antibacterial activity against (Ef) Enterococcus faecalis ATCC 29212; how it was run: as §2
[41] = test system: Escherichia coli; assay: In Vitro antibacterial activity against (Ec) Escherichia coli ATCC 25922; how it was run: as §2

C[C@@H](O)[C@H]1C(=O)N2C(C(=O)O)=C(CN3CCC[C@H]3C(N)=O)S[C@H]12
MIC90 [1]: 0.5 µg/mL (≈ 1.46 µM) | MIC90 [2]: 16 µg/mL (≈ 46.9 µM) | MIC90 [3]: 0.25 µg/mL (≈ 0.732 µM) | MIC90 [4]: 16 µg/mL (≈ 46.9 µM) | MIC90 [5]: 1 µg/mL (≈ 2.93 µM) | MIC90 [6]: 0.5 µg/mL (≈ 1.46 µM) | MIC90 [7]: 8 µg/mL (≈ 23.4 µM) | MIC90 [8]: > 64 µg/mL | MIC90 [9]: 0.12 µg/mL (≈ 0.352 µM) | MIC90 [10]: 16 µg/mL (≈ 46.9 µM) | MIC [11]: 2 µg/mL (≈ 5.86 µM) | MIC [12]: 2 µg/mL (≈ 5.86 µM) | MIC [13]: 2 µg/mL (≈ 5.86 µM) | MIC [14]: 2 µg/mL (≈ 5.86 µM) | MIC90 [15]: 4 µg/mL (≈ 11.7 µM) | MIC90 [16]: 0.5 µg/mL (≈ 1.46 µM) | MIC90 [17]: 0.5 µg/mL (≈ 1.46 µM) | MIC90 [18]: 4 µg/mL (≈ 11.7 µM) | MIC [19]: 2 µg/mL (≈ 5.86 µM) | MIC [20]: 64 µg/mL (≈ 187 µM) | MIC [21]: 1 µg/mL (≈ 2.93 µM) | MIC90 [22]: 4 µg/mL (≈ 11.7 µM) | MIC90 [23]: 4 µg/mL (≈ 11.7 µM) | MIC90 [24]: 4 µg/mL (≈ 11.7 µM) | MIC90 [25]: 4 µg/mL (≈ 11.7 µM) | MIC90 [26]: > 64 µg/mL | MIC90 [27]: 0.12 µg/mL (≈ 0.352 µM) | MIC90 [28]: 0.03 µg/mL (≈ 0.0879 µM) | MIC90 [29]: 0.06 µg/mL (≈ 0.176 µM) | MIC90 [30]: 8 µg/mL (≈ 23.4 µM) | MIC [31]: 0.5 µg/mL (≈ 1.46 µM) | MIC [32]: 2 µg/mL (≈ 5.86 µM) | MIC [33]: 0.12 µg/mL (≈ 0.352 µM) | MIC [34]: 0.015 µg/mL (≈ 0.0439 µM) | MIC90 [35]: 0.06 µg/mL (≈ 0.176 µM) | MIC90 [36]: 0.06 µg/mL (≈ 0.176 µM) | MIC90 [37]: 0.25 µg/mL (≈ 0.732 µM) | MIC90 [38]: > 64 µg/mL | MIC [39]: 2 µg/mL (≈ 5.86 µM)

C[C@@H](O)[C@H]1C(=O)N2C(C(=O)O)=C(CN3C[C@H](O)C[C@H]3C(N)=O)S[C@H]12
MIC90 [1]: 2 µg/mL (≈ 5.6 µM) | MIC90 [2]: 16 µg/mL (≈ 44.8 µM) | MIC90 [3]: 1 µg/mL (≈ 2.8 µM) | MIC90 [4]: 32 µg/mL (≈ 89.5 µM) | MIC90 [5]: 0.25 µg/mL (≈ 0.7 µM) | MIC90 [6]: 1 µg/mL (≈ 2.8 µM) | MIC90 [7]: 8 µg/mL (≈ 22.4 µM) | MIC90 [8]: > 64 µg/mL | MIC [40]: 2 µg/mL (≈ 5.6 µM) | MIC90 [9]: 0.015 µg/mL (≈ 0.042 µM) | MIC90 [10]: 16 µg/mL (≈ 44.8 µM) | MIC [11]: 0.03 µg/mL (≈ 0.0839 µM) | MIC [12]: 0.25 µg/mL (≈ 0.7 µM) | MIC [13]: 0.12 µg/mL (≈ 0.336 µM) | MIC [14]: 0.25 µg/mL (≈ 0.7 µM) | MIC [41]: 0.03 µg/mL (≈ 0.0839 µM) | MIC90 [15]: 4 µg/mL (≈ 11.2 µM) | MIC90 [16]: 0.5 µg/mL (≈ 1.4 µM) | MIC90 [17]: 0.12 µg/mL (≈ 0.336 µM) | MIC90 [18]: 8 µg/mL (≈ 22.4 µM) | MIC [19]: 0.06 µg/mL (≈ 0.168 µM) | MIC [20]: > 64 µg/mL | MIC [21]: 0.2 µg/mL (≈ 0.56 µM) | MIC90 [22]: 4 µg/mL (≈ 11.2 µM) | MIC90 [23]: 4 µg/mL (≈ 11.2 µM) | MIC90 [24]: 4 µg/mL (≈ 11.2 µM) | MIC90 [25]: 4 µg/mL (≈ 11.2 µM) | MIC90 [26]: > 64 µg/mL | MIC90 [27]: 1 µg/mL (≈ 2.8 µM) | MIC90 [28]: 0.06 µg/mL (≈ 0.168 µM) | MIC90 [29]: 0.12 µg/mL (≈ 0.336 µM) | MIC90 [30]: > 32 µg/mL | MIC [31]: 0.25 µg/mL (≈ 0.7 µM) | MIC [32]: 8 µg/mL (≈ 22.4 µM) | MIC [33]: 0.12 µg/mL (≈ 0.336 µM) | MIC [34]: 0.12 µg/mL (≈ 0.336 µM) | MIC90 [35]: 0.03 µg/mL (≈ 0.0839 µM) | MIC90 [36]: 0.03 µg/mL (≈ 0.0839 µM) | MIC90 [37]: 0.15 µg/mL (≈ 0.42 µM) | MIC90 [38]: > 64 µg/mL | MIC [39]: 0.12 µg/mL (≈ 0.336 µM)
